PMI activator = increases human mannose-6-phosphate isomerase activity; P34949; purified human PMI, coupled resazurin fluorescence, 20 min; active compounds read high; 1 = vehicle control, 0 substrate-free wells; activation factor at 20 µM; actives 0.005% (n = 190,000); AID 1214;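 active = activation factor of 2 or more at 20 µM, relative to plate controls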
Target sequence (P34949 whole entry, looked up): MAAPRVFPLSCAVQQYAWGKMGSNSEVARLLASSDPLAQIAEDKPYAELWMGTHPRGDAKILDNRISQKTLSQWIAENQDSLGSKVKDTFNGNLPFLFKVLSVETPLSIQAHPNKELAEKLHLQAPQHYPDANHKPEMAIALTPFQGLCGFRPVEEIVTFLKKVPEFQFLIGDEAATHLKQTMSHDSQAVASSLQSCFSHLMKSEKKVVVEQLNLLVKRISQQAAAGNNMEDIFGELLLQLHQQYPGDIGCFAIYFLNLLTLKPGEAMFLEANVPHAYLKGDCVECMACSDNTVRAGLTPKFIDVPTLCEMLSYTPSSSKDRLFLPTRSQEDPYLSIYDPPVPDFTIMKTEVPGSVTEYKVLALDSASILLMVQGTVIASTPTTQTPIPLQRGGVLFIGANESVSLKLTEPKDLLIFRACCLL
WT yeast gro inh = growth inhibition of WT yeast, mitochondrial fusion screen | inhibition, % at 10 µM | actives 2.1% (n = 190,000) | mitochondrial fusion phenotypic screen, WT strain | AID 1362; in the data active = inhibition above about 58%; tested in S. cerevisiae
Lmaj promast = reduces viability of Leishmania major promastigotes; resazurin fluorescence viability; inhibition, % at 10 µM; actives 9% (n = 200,000); AID 1063; in the data active = inhibition above about 50%;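 also: promastigotes grown with compound for 44 hours at 28 °C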
Diaph act CS = diaphorase activation or chemical reduction counter-screen | actives 0.005% (n = 190,000) | activation factor at 20 µM | Diaphorase/resazurin coupled assay, resorufin fluorescence, 16 min; active compounds read high; 1 = vehicle wells, 0 = NADH-free wells;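 active = diaphorase activity raised at least twofold by the compound at 20 µM; inactive = activation factor below 2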
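Assay system: Purified diaphorase enzyme from Clostridium kluyveri | Amount: Enzyme 0.07 U/mL final | Dosing: Compound 20 µM once, DMSO 1% | Timing: 16 min reaction at room temperature | Detection: Fluorescence, excitation 544 nm and emission 590 nm | Evaluation: Higher resorufin formation from activation or reduction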
PMI act satM6P = increases human PMI activity with near-saturating mannose 6-phosphate | P34949 | AID 1216 | activation factor at 20 µM | coupled PMI enzyme assay, resazurin fluorescence, 20 min; active compounds read high; 1 = untreated enzyme, 0 = substrate-free blank | actives 0.34% (n = 190,000);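 active = activation factor of 2 or more at 20 µM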
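Material: human phosphomannose isomerase with PGI, G6PDH, diaphorase coupling enzymes. Quantity: 15 ng/mL PMI. Medium: HEPES pH 7.4 buffer with MgCl2 and Tween-20. Reagent: Near-saturating mannose-6-phosphate, 1.0 mM. Compound: 20 µM single dose. Times: enzyme reaction with compound 20 min at room temperature. Detection: resorufin fluorescence at Ex 544/Em 590 nm.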
Starred values were filed as active, the others as inactive. Compounds with a hit are over-represented: about 10% of the library has one in this group of screens.

Results for CO/N=C/C(C#N)=C/c1cc(C(=O)c2ccccc2)cn1C ?
PMI activator: 1; WT yeast gro inh: 9; Lmaj promast: -4; Diaph act CS: 1; PMI act satM6P: 1

What do the screens show for `Cc1ccc2nc3sc(C(=O)N4CCOCC4)c(N)c3cc2c1`?
PMI activator: 1.5; WT yeast gro inh: 10; Lmaj promast: -2; Diaph act CS: 0.9; PMI act satM6P: 2*

What do the screens show for `CCOc1ccc(Oc2c(/C=N/NC(=O)COc3ccccc3OC)c(C)nn2-c2ccccc2)cc1`?
PMI activator: 0.8; WT yeast gro inh: 67*; Lmaj promast: 39; Diaph act CS: 0.7; PMI act satM6P: 0.8

How did COC(=O)c1ccccc1NC1CC(=O)N(c2c(C)cccc2C)C1=O (centres undefined) do in these assays?
PMI activator: 1.1; WT yeast gro inh: 9; Lmaj promast: 2; Diaph act CS: 1.1; PMI act satM6P: 1.2

Results for Cc1cc(N/N=C/c2ccc(Cl)cc2)nc(NCc2ccccc2)n1 ?
PMI activator: 0.8; WT yeast gro inh: 96; Lmaj promast: 94*; Diaph act CS: 0.9; PMI act satM6P: 0.9

What do the screens show for `C=CC[C@@H]1C=C[C@H](O/N=C/c2ccc(C(=O)N3[C@H](c4ccc(C)cc4)[C@@H](C)CC[C@H]3C(=O)OC)cc2)[C@@H](CO)O1`?
PMI activator: 0.9; WT yeast gro inh: 42; Lmaj promast: 21; Diaph act CS: 0.7; PMI act satM6P: 0.9

What do the screens show for `Brc1cccc(OCCCCN2CCCCC2)c1`?
PMI activator: 0.9; WT yeast gro inh: 20; Lmaj promast: 98*; Diaph act CS: 0.8; PMI act satM6P: 0.9

What do the screens show for `COc1ccc(-c2nn(-c3ccccc3)cc2/C=N/NC(=O)c2cccc(S(=O)(=O)Nc3ccccc3Cl)c2)cc1`?
PMI activator: 1; WT yeast gro inh: -16; Lmaj promast: 81*; Diaph act CS: 0.8; PMI act satM6P: 1.1

How did CNC1=C(N(C(C)=O)c2ccc(Br)cc2)C(=O)c2ccccc2C1=O do in these assays?
PMI activator: 0.6; WT yeast gro inh: -5; Lmaj promast: 99*; Diaph act CS: 0.6; PMI act satM6P: 0.4

How did COc1ccc(CSc2nncn2N)cc1[N+](=O)[O-] do in these assays?
PMI activator: 0.9; WT yeast gro inh: -10; Lmaj promast: 31; Diaph act CS: 0.9; PMI act satM6P: 0.9

What do the screens show for `OC(CNC1CCCc2ccccc21)COc1c(Cl)cccc1Cl` (centres undefined)?
PMI activator: 1; WT yeast gro inh: 21; Lmaj promast: 93*; Diaph act CS: 1; PMI act satM6P: 1

Results for CCCSc1nc(NCc2ccco2)c2c3c(sc2n1)COC(C)(C)C3 ?
PMI activator: 0.9; WT yeast gro inh: 70*; Lmaj promast: 19; Diaph act CS: 0.8; PMI act satM6P: 0.9

Results for CCc1ccc(OCCOCC(O)CN2CCN(Cc3ccc(Cl)cc3)CC2)cc1 (centres undefined) ?
PMI activator: 1.1; WT yeast gro inh: 56; Lmaj promast: 96*; Diaph act CS: 0.9; PMI act satM6P: 1.2

How did COC(=O)C1CCN(CC(=O)Nc2ccccc2Sc2ccccc2)CC1 do in these assays?
PMI activator: 0.9; WT yeast gro inh: 12; Lmaj promast: 52*; Diaph act CS: 0.9; PMI act satM6P: 0.8

Results for O=C(Nc1ccc(CN2CCOCC2)cc1)c1ccc(-c2cc(Cl)ccc2Cl)o1 ?
PMI activator: 0.9; WT yeast gro inh: 54; Lmaj promast: 99*; Diaph act CS: 0.8; PMI act satM6P: 0.9

How did N#Cc1c(-c2ccccc2)ccnc1N1CCOCC1 do in these assays?
PMI activator: 1; WT yeast gro inh: 5; Lmaj promast: -9; Diaph act CS: 1; PMI act satM6P: 1.1

Results for Fc1ccc(CNC(=S)Nc2cccc(C(F)(F)F)c2)cc1 ?
PMI activator: 1; WT yeast gro inh: 58*; Lmaj promast: 2; Diaph act CS: 0.9; PMI act satM6P: 1

How did Fc1ccc(CO/N=C/C2=C(Cl)c3ccccc3CC2)cc1 do in these assays?
PMI activator: 0.9; WT yeast gro inh: 58*; Lmaj promast: -3; Diaph act CS: 0.9; PMI act satM6P: 1

How did CCC(C)NCCOCCOc1ccc(Cl)c2ccccc12 (centres undefined) do in these assays?
PMI activator: 1.1; WT yeast gro inh: 53; Lmaj promast: 100*; Diaph act CS: 0.9; PMI act satM6P: 1.1

Results for Cc1ccc(C(=O)CSc2nsc(C)c2C#N)cc1 ?
PMI activator: 0.9; WT yeast gro inh: 13; Lmaj promast: -6; Diaph act CS: 0.9; PMI act satM6P: 0.9

What do the screens show for `Cc1ccc(SCCNC(=S)Nc2ccccc2)cc1`?
PMI activator: 1; WT yeast gro inh: 74*; Lmaj promast: 8; Diaph act CS: 1; PMI act satM6P: 1.1

Results for Cc1ccc2sc(N(CCCN(C)C)C(=O)c3nc4ccccc4s3)nc2c1C ?
PMI activator: 1; WT yeast gro inh: 59*; Lmaj promast: 37; Diaph act CS: 1.2; PMI act satM6P: 1

What do the screens show for `COc1ccc(C(c2nnnn2C2CCCC2)N2CCC(C)CC2)cc1` (centres undefined)?
PMI activator: 0.8; WT yeast gro inh: 2; Lmaj promast: 90*; Diaph act CS: 0.8; PMI act satM6P: 0.9

Results for Cc1cc(C(=O)N/N=C/c2cc(N=Nc3ccccc3)ccc2O)n[nH]1 ?
PMI activator: 1; WT yeast gro inh: 6; Lmaj promast: 99*; Diaph act CS: 0.9; PMI act satM6P: 1.1

What do the screens show for `Cc1ccc(C2=CSC3=NCCN23)c(C)c1`?
PMI activator: 1.3; WT yeast gro inh: 16; Lmaj promast: -6; Diaph act CS: 1; PMI act satM6P: 1.2

Results for Cc1ccc2nc(-c3cccnc3)cc(C(=O)N3CCN(c4ccc([N+](=O)[O-])cc4)CC3)c2c1 ?
PMI activator: 1; WT yeast gro inh: 2; Lmaj promast: 16; Diaph act CS: 0.9; PMI act satM6P: 0.9

How did CC1(C)C(C=C(Cl)Cl)C1C(=O)N(Cc1cccc(Cl)c1)C1CCS(=O)(=O)C1 (centres undefined) do in these assays?
PMI activator: 1; WT yeast gro inh: 24; Lmaj promast: 91*; Diaph act CS: 0.8; PMI act satM6P: 0.9

How did O=C(Cc1ccc(-n2c(=O)c3ccccc3n(Cc3ccc(F)cc3)c2=O)cc1)NCC1CCCO1 (centres undefined) do in these assays?
PMI activator: 0.9; WT yeast gro inh: -6; Lmaj promast: 48; Diaph act CS: 0.9; PMI act satM6P: 1.1

What do the screens show for `CNc1ccc(C2(O)C(=O)c3ccccc3C2=O)cc1`?
PMI activator: 1; WT yeast gro inh: -27; Lmaj promast: -7; Diaph act CS: 0.9; PMI act satM6P: 1

What do the screens show for `c1ccc2c(c1)[nH]c1c(N3CCC4(CC3)OCCO4)ncnc12`?
PMI activator: 0.9; WT yeast gro inh: 17; Lmaj promast: 25; Diaph act CS: 0.8; PMI act satM6P: 1

Results for CC(C)CC(NC(=O)C(NC(=O)C1OC2OC(C)(C)OC2C2OC(C)(C)OC12)C(C)C)C(=O)O (centres undefined) ?
PMI activator: 0.9; WT yeast gro inh: 0; Lmaj promast: 44; Diaph act CS: 0.9; PMI act satM6P: 1

Screening data (PubChem BioAssay)
